Experimental data published in ChEMBL document CHEMBL3286113, “New potent antibacterial oxazolidinone (MRX-I) with an improved class safety profile” (J Med Chem, 2014).
Converted amounts (≈) assume the structure as drawn.

Legend:
Streptococcus sanguinis = experiment: Antibacterial activity against Streptococcus sanguinis; assay type: functional
[1] = AUC (0 to t) in male rat at 15 mg/kg, po; assay type: ADME, organism-based; design: dose 15 mg/kg, route oral; conditions: plasma
Procedure, shortened: (§1)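 Rat PK by gender, with single oral doses of 5, 15 and 45 mg/kg and an iv dose of 5 mg/kg. Tmax, Cmax, T1/2 and AUC0−t were reported per gender.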

[2] = Cmax in human at 600 mg, po administered as single dose with meal measured on day 15; assay type: ADME, organism-based; design: dose 600 mg, route oral; conditions: in vivo
Procedure, shortened: (§2)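 Randomized, double-blind, placebo-controlled multiple-dose study in 32 healthy subjects, half male and half female. Each dose was taken with a meal, at 600 or 800 mg, 28 doses over 15 days. A single dose on days 1 and 15 gave full PK; BID (Q12h) dosing ran on days 2–14.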

Enterococcus faecalis = experiment: Antibacterial activity against vancomycin-sensitive Enterococcus faecalis ATCC 29212 in po dosed mouse systemic infection model; assay type: functional; conditions: ATCC 29212, po
[3] = Cmax in human at 600 mg, po administered as single dose with meal measured on day 1; assay type: ADME, organism-based; design: dose 600 mg, route oral; conditions: in vivo; procedure, shortened: as §2
Staphylococcus aureus [4] = experiment: Antibacterial activity against methicillin-sensitive Staphylococcus aureus ATCC 29213 in mouse thigh infection model assessed as reduction of log10 CFU per thigh at 40 mg/kg, po; assay type: functional
Procedure, shortened: (§3)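 Mouse thigh infection with S. aureus ATCC29213 (MSSA), 10 animals per dosing group. Oral doses were 5, 10, 20, 40 and 80 mg/kg. The read-out was log CFU per thigh after treatment, and the reduction (ΔLogCFU/thigh) was reported.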

[5] = Half life in male rat at 5 mg/kg, po; assay type: ADME, organism-based; design: dose 5 mg/kg, route oral; conditions: in vivo
[6] = Tmax in female rat at 5 mg/kg, po; assay type: ADME, organism-based; design: dose 5 mg/kg, route oral; conditions: in vivo
Procedure, shortened: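 Male and female rats received single oral doses of 5, 15 or 45 mg/kg, with 5 mg/kg iv as a reference arm. Tmax was read from the plasma concentration–time profile for each gender.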

[7] = Cmax in fasted human at 600 mg, po administered as single dose; assay type: ADME, organism-based; design: dose 600 mg, route oral; conditions: in vivo
Procedure, shortened: (§4)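 Healthy volunteers (12; six of each sex) in a three-period Latin-square crossover. Each received single oral doses of 300, 600 and 900 mg under fasting conditions, with a 1-week washout between doses. Parameters from a noncompartmental model.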

Mus musculus = experiment: Dose normalized Cmax in po dosed mouse; assay type: ADME, organism-based; conditions: in vivo
Staphylococcus aureus [8] = experiment: Antibacterial activity against methicillin-resistant Staphylococcus aureus isolate 0605; assay type: functional
Staphylococcus = experiment: Antibacterial activity against coagulase-negative Staphylococcus; assay type: functional
[9] = Half life in male rat at 5 mg/kg, iv; assay type: ADME, organism-based; design: dose 5 mg/kg, route intravenous; conditions: in vivo
[10] = Clastogenicity in CHL cells assessed as induction of structural chromosomal aberration at 50 to 400 ug/mL measured over 6 hrs in presence of metabolic activation; assay type: toxicity, cell-based, Cricetulus griseus; conditions: chinese hamster
Procedure, shortened: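 Chinese hamster lung cells scored for structural chromosome aberrations with or without metabolic activation. Exposure was 50–400 μg/mL over 6 h, or 25–200 μg/mL over 24 h.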

[11] = AUC (0 to t) in female rat at 5 mg/kg, iv; assay type: ADME, organism-based; design: dose 5 mg/kg, route intravenous; conditions: plasma; procedure, shortened: as §1
[12] = Oral bioavailability in rat; assay type: ADME, organism-based; conditions: in vivo
[13] = AUC (0 to 24 hrs) in human at 800 mg, po administered as single dose with meal measured on day 15; assay type: ADME, organism-based; design: dose 800 mg, time < 24 hr, route oral; conditions: plasma
Procedure, shortened: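 Randomized, double-blind, placebo-controlled multiple-dose study in 32 healthy subjects (half male, half female). Subjects took 28 oral doses of 600 or 800 mg over 15 days, each with a meal. A single dose was given on days 1 and 15 for full PK, and doses were given Q12h from day 2 to day 14. AUC0−24 was measured on days 1 and 15.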

Homo sapiens = experiment: Toxicity in human assessed as change in neutrophil count at 600 to 800 mg, po administered as single dose with meal on day 1 and day 15 followed by bid with meal on day 2 to day 14 measured during compound treatment; assay type: organism-based; conditions: in vivo
Streptococcus mitis = experiment: Antibacterial activity against Streptococcus mitis; assay type: functional
[14] = Tmax in human at 800 mg, po administered as single dose with meal measured on day 1; assay type: ADME, organism-based; conditions: in vivo
Procedure, shortened: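 Randomized, double-blind, placebo-controlled multiple-dose study in 32 healthy subjects, half male and half female. Dosing was 600 or 800 mg orally with a meal, 28 doses over 15 days. A single dose was given on days 1 and 15 for full PK, with Q12h (BID) dosing on days 2−14.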

Rattus norvegicus [15] = experiment: Toxicity in female rat assessed as effect on reticulocyte count at 200 to 300 mg/kg/day, po bid administered for 4 weeks (reference value: 1.48%); assay type: organism-based; design: route oral; conditions: in vivo, 672 h
L5178Y = experiment: Mutagenicity in mouse tk +/- L5178Y cells assessed as increase in gene mutation frequency at 62.5 to 1000 ug/mL in absence of S9 fraction
Staphylococcus aureus [16] = experiment: Antibacterial activity against linezolid-resistant Staphylococcus aureus isolate 4184; assay type: functional
Streptococcus pneumoniae [17] = experiment: Antibacterial activity against penicillin-resistant Streptococcus pneumoniae isolate 0613; assay type: functional
[18] = Half life in po dosed mouse; assay type: ADME, organism-based; conditions: in vivo
Rattus norvegicus [19] = experiment: Toxicity in female rat assessed as effect on RBC count at 200 to 300 mg/kg/day, po bid administered for 4 weeks (reference value: 7.28 x 10^12/L); assay type: organism-based; design: route oral; conditions: in vivo, 672 h
[20] = Elimination half life in fasted human at 900 mg, po administered as single dose; assay type: ADME, organism-based; conditions: in vivo, read-out: beta t1/2 (converted); procedure, shortened: as §4
Staphylococcus aureus [21] = experiment: Antibacterial activity against methicillin-resistant Staphylococcus aureus isolate 0605 in mouse thigh infection model assessed as reduction of log10 CFU per thigh at 10 mg/kg, po; assay type: functional
Staphylococcus aureus [22] = experiment: Antibacterial activity against methicillin-resistant Staphylococcus aureus isolate 0605 in mouse thigh infection model assessed as reduction of log10 CFU per thigh at 5 mg/kg, po; assay type: functional
[23] = AUC (0 to infinity) in human at 900 mg, po administered as single dose at 30 mins post fat meal; assay type: ADME, organism-based; design: dose 900 mg, time infinity, route oral; conditions: plasma
Procedure, shortened: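 Crossover study in 12 subjects (6 of each gender). Each received a single oral 900 mg dose either fasting or 30 min after a fat-containing meal, and AUC0−inf was determined.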

[24] = Myelosuppression activity against human CD34-positive blood stem/progenitor cells assessed as growth inhibition after 9 to 10 days by CellTiter-Glo luminescent assay
Streptococcus pneumoniae [25] = experiment: Bactericidal activity against penicillin intermediate-sensitive Streptococcus pneumoniae; assay type: functional
[26] = Tmax in human at 900 mg, po administered as single dose at 30 mins post fat meal; assay type: ADME, organism-based; conditions: in vivo
Procedure, shortened: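 Crossover study in 12 healthy subjects (six per gender). A single oral 900 mg dose was given either fasting or 30 min after a fat-containing meal. Tmax was taken from plasma PK.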

Staphylococcus aureus [27] = experiment: Antibacterial activity against methicillin-sensitive Staphylococcus aureus ATCC 29213 in mouse thigh infection model assessed as reduction of log10 CFU per thigh at 10 mg/kg, po; assay type: functional; procedure, shortened: as §3
Staphylococcus aureus [28] = experiment: Antibacterial activity against Staphylococcus aureus measured after 8 serial passages; assay type: functional
[29] = Cmax in fasted human at 300 mg, po administered as single dose; assay type: ADME, organism-based; design: dose 300 mg, route oral; conditions: in vivo; procedure, shortened: as §4
[30] = Half life in female rat at 15 mg/kg, po; assay type: ADME, organism-based; design: dose 15 mg/kg, route oral; conditions: in vivo

O=C1C=CN(c2c(F)cc(N3C[C@H](CNc4ccon4)OC3=O)c(F)c2F)CC1 [CONTEZOLID]
MIC (Streptococcus sanguinis): 0.25 mg/L (≈ 0.612 µM) | AUC(0-t) [1]: 34.3 µg·h/mL | Cmax [2]: 20.6 µg/mL | ED50 (Enterococcus faecalis): 14.1 mg/kg | Cmax [3]: 20.3 µg/mL | deltalog10CFU (Staphylococcus aureus [4]): 3.42 | half-life [5]: 1.08 h | Tmax [6]: 0.67 h | Cmax [7]: 12.2 µg/mL | Cmax/dose (Mus musculus): 524 ng/mL/(mg/kg) | MIC (Staphylococcus aureus [8]): 2 mg/L (≈ 4.9 µM) | MIC50 (Staphylococcus): 0.5 mg/L (≈ 1.22 µM) | MIC90 (Staphylococcus): 0.5 mg/L (≈ 1.22 µM) | half-life [9]: 0.99 h | Activity [10]: Non-toxic | AUC(0-t) [11]: 25.2 µg·h/mL | bioavailability [12]: 109% | AUC(0-t) at 24 h [13]: 90.4 µg·h/mL | Activity (Homo sapiens): Non-toxic | MIC50 (Streptococcus mitis): 0.5 mg/L (≈ 1.22 µM) | MIC90 (Streptococcus mitis): 1 mg/L (≈ 2.45 µM) | Tmax [14]: 0.85 h | Activity (Rattus norvegicus [15]): 1.26% | Activity (L5178Y): Non-toxic | MIC (Staphylococcus aureus [16]): > 16 mg/L | MIC (Streptococcus pneumoniae [17]): 2 mg/L (≈ 4.9 µM) | half-life [18]: 1 h | Activity (Rattus norvegicus [19]): 5.77 ×10¹² /L | half-life [20]: 4.9 h | deltalog10CFU (Staphylococcus aureus [21]): 2.47 | deltalog10CFU (Staphylococcus aureus [22]): 2.45 | AUC(0-inf) [23]: 141 µg·h/mL | IC50 [24]: 15.7 mg/L (≈ 38.4 µM) | MIC50 (Streptococcus pneumoniae [25]): 0.5 mg/L (≈ 1.22 µM) | MIC90 (Streptococcus pneumoniae [25]): 0.5 mg/L (≈ 1.22 µM) | Tmax [26]: 1.63 h | deltalog10CFU (Staphylococcus aureus [27]): 3.29 | MIC (Staphylococcus aureus [28]): 2 mg/L (≈ 4.9 µM) | Cmax [29]: 8.07 µg/mL | half-life [30]: 1.47 h
